Screens as filed in PubChem.
The list is not random: actives were taken first. Their share in the collection is about 2.2%.
ABHD5 PLIN5 PPI: ABHD5-PLIN5 interaction inhibitors, primary screen, cell lysate, split luciferase complementation, luminescence. Perilipin-5 (Homo sapiens) + 1-acylglycerol-3-phosphate O-acyltransferase ABHD5 (Homo …. Split G. princeps luciferase complementation, 4 h. inhibition, % at 4 µM. 0.78% of 360,000 active;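 active = inhibition above the mean inhibition across every tested compound plus 3 SD, cut at about 22% in these data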;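 note: 0% = DMSO only wells and the 100% control is not disclosed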
Target sequence (Q00G26 whole entry, looked up): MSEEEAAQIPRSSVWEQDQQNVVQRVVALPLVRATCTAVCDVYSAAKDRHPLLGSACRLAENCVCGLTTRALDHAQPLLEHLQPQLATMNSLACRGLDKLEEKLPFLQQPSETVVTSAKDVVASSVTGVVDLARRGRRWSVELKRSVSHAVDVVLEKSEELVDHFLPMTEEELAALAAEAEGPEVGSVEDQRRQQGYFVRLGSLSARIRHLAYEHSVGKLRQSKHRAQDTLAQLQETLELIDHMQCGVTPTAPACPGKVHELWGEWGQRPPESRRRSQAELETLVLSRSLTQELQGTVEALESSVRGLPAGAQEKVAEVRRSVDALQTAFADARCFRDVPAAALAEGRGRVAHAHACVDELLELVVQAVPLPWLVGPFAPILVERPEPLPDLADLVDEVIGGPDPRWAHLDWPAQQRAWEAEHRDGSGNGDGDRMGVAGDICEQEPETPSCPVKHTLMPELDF
Target sequence (Q8WTS1 whole entry, looked up): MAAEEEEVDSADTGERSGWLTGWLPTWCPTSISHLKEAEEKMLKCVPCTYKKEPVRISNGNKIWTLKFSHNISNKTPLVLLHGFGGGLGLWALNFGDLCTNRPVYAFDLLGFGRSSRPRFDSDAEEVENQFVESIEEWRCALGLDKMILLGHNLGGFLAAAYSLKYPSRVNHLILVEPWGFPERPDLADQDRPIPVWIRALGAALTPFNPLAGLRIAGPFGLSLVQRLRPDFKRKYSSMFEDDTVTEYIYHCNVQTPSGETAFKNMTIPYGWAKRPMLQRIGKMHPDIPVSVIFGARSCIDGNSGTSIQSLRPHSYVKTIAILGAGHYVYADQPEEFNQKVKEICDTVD
PfG6PD inh: PfG6PD enzyme inhibitors, primary screen, biochemical, fluorescence intensity, uHTS. glucose-6-phosphate dehydrogenase-6-phosphogluconolactonase (Plasmodium falciparum 3D7). PfGluPho enzyme, NADPH resazurin-diaphorase fluorescence. inhibition, % at 20 µM. 0.78% of 350,000 active. AID 504690, 2011;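 active = inhibition reaching at least a set limit at 20 µM in the primary screen, cut at about 59% in these data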;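 note: 0% = DMSO wells with substrate and 100% = DMSO wells lacking glucose-6-phosphate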
HKDC1 inh: HKDC1 hexokinase inhibitors, primary screen, biochemical, fluorescence, uHTS | AID 493160, 2011 | 0.16% of 340,000 active | Q2TB90 | recombinant HKDC1, G6PDH/diaphorase resazurin coupled fluorescence | inhibition, % at 20 µM;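 active = inhibition above about 35% when tested at 20 µM, limit read from the data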;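 note: plate controls were DMSO wells with enzyme for no effect and DMSO wells lacking enzyme for full effect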
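test system = in-house recombinant HK5 (HKDC1) enzyme | amount = HKDC1 at 5 µg/mL | control set = DMSO-enzyme wells negative, buffer-substituted wells positive | compound = one dose of 20 µM, 1% DMSO | schedule = reaction time 90 min, room temperature, protected from light | technique = resorufin fluorescence at 613 nm | reagent = glucose with 1 mM ATP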
Granule exo inh: LAMP-1 surface exposure blockers, TALL-104 cells – cell-based, flow cytometry, MLPCN library, primary screen. AID 651702, 2012. TALL-104 LAMP-1 surface exposure; cells stimulated with thapsigargin and PMA. 0.66% of 360,000 active. inhibition, % at 10 µM;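 active = inhibition above about 55%, limit read from the data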
Granule exo CP1: inhibitors of lytic granule exocytosis, confirmation, TALL-104 cells, flow cytometry, Cherry Pick01; shares compounds with Granule exo inh; LAMP-1 externalization; stimulated with PMA plus thapsigargin; inhibition, % at 10 µM; 11% of 1,500 active; AID 651954, 2012; in the data active = inhibition above about 60%;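 note: 0% = stimulated vehicle wells and 100% = unstimulated wells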
* = called active by the depositor; x = no result shown.

SMILES	ABHD5 PLIN5 PPI	PfG6PD inh	HKDC1 inh	Granule exo inh	Granule exo CP1
Cc1cccc(N2C(=O)CC(Sc3nnc(C)s3)C2=O)c1 (stereo not given)	1.6	-12.0	2.4	67.4*	-1.2
O=C(N[C@@H](Cc1ccccc1)C(=O)O)c1ccc(C(F)(F)F)cc1	-7.5	-5.4	1.1	84.5*	-3.1
CC1(C)CC2CC(C)(CN2C(=O)NC(=O)c2ccccc2)C1 (stereo not given)	-1.3	3.2	-0.5	65.8*	-4.6
CC(O)CNc1nc(N)[nH]c(=O)c1N=Nc1ccccc1 (stereo not given)	-1.3	14.5	-4.2	-0.1	x
O=C(Nc1cccc(Cl)c1)c1ccc2c(c1)OCCO2	1.9	42.9	-3.7	61.4*	-4.9
Cc1nc(SCc2nc3ccc([N+](=O)[O-])cc3[nH]2)c2oc3ccccc3c2n1	2.4	2.8	0.8	93.3*	-13.7
CN1CCN(C(=O)CN(C)S(=O)(=O)c2cc(Cl)ccc2Cl)CC1	5.2	-7.9	-4.7	-5.8	x
O=C(COC(=O)[C@H](Cc1c[nH]c2ccccc12)NC(=O)c1ccc(Cl)cc1)Nc1ccc2c(c1)OCO2	-5.2	7.1	9.1	68.9*	77.6*
Clc1ccccc1/C=N/NC1=Nc2cccc3cccc1c23	13.6	0.0	-1.5	-0.1	x
CC(=O)c1c(C)oc2c1cc(O)c1ccccc12	2.4	2.4	7.1	88.9*	-13.2
COc1ccc(CC(=O)Nc2ccc(-c3cn4ccccc4n3)cc2)cc1	-0.5	-6.4	-7.0	-1.0	x
CCOc1ccc(CCNC(=O)CN2C(=O)CCSc3ccccc32)cc1OCC	5.2	-3.3	-1.7	95.6*	-3.6
O=[N+]([O-])c1cc(-c2ncccn2)cs1	-5.3	-4.0	-8.8	-0.1	x
Cc1cc(OCC(=O)N[C@@H](CSCc2ccccc2)C(=O)O)c2c(C)c(C)c(=O)oc2c1	3.3	15.5	2.8	-6.8	x
O=C(NC1CCCN(Cc2ccccc2F)C1)c1cccs1 (stereo not given)	-7.2	-5.5	-0.7	1.1	x
CCOc1ccc(NC(=O)c2ccc(F)cc2F)cc1	-3.6	-13.1	-2.9	62.1*	-13.0
CCOC(=O)C1(CCOc2ccccc2)CCN(Cc2ccc(OC)c(O)c2)CC1	-6.7	-13.2	6.9	71.0*	-12.3
CCOc1ccc(S(=O)(=O)NCCC(=O)OCC(=O)NC(=O)c2cccn2C)cc1	-1.2	3.2	-1.7	-0.6	x
Cc1ccc(NC(=S)Nc2cccc3cnccc23)cc1	-24.8	56.8	8.3	-0.4	x
O=C1C=C(c2ccc(CO)cc2)C[C@@H](c2ccc(F)cc2)C1	-1.5	1.8	x	11.3	x
COc1ccc(N/C=C/C(=O)c2cc(OC)c(OC)c(OC)c2)cc1	-0.5	7.2	0.9	57.0*	-10.6
c1ccc2c(N3CCCC3)nc(-c3ccncc3)nc2c1	7.2	-6.8	-19.3	60.5*	-2.0
COc1ccc(CCNc2oc(COc3ccccc3Cl)nc2C#N)cc1OC	-3.7	13.6	2.1	2.3	x
O=C(O)CC1(CC(=O)NCc2cc(F)cc3c2OCOC3)CCCCC1	-5.7	-7.7	-6.3	-0.3	x
CCOc1ccc2[nH]c3c(N4CCN(c5ccccn5)CC4)ncnc3c2c1	7.8	52.4	9.0	88.3*	9.9
SMILES	ABHD5 PLIN5 PPI	PfG6PD inh	HKDC1 inh	Granule exo inh	Granule exo CP1
COc1cccc(CN(C)C(c2ccccc2)c2ccccc2)c1OC	-8.7	-22.1	0.9	88.8*	-2.3
O=C1CC[C@@H]2C[C@@]3(C[C@@H]4CCN1[C@H]24)Nc1cc([N+](=O)[O-])ccc1NC3=NCc1ccccc1	5.3	-14.6	12.6	3.4	x
Cc1cc(C)n(CC(=O)NNC(=O)COc2ccc(Br)cc2F)n1	6.7	-11.6	0.4	-2.3	x
CCOC(=O)c1c2c(n(C)c1C)C(=O)C(=O)c1ccc(Br)cc1-2	-18.8	21.8	11.3	1.5	x
CCc1cc2ccccc2nc1SCC(=O)NC1CCCC1	-7.0	-19.4	-5.0	79.4*	-4.1
OCC1(CCc2ccccc2)CCN(C/C=C/c2ccccc2)CC1	0.1	4.5	-3.6	56.6*	-11.7
COC(=O)[C@@]12CCCN1[C@H](c1ccc(-c3cccc(Cl)c3)cc1)[C@H]1C(=O)N(C)C(=O)[C@H]12	-10.0	-2.2	-1.4	-3.6	x
NS(=O)(=O)c1cccc(NC(=O)c2cc3ccccc3o2)c1	-1.8	21.5	-9.3	17.9	x
CN(Cc1cccs1)c1nc(-c2cccnc2)nc2ccccc12	-2.6	-8.3	-1.4	84.5*	20.7
CCNc1nc(-c2sc(NC(=O)C(C)(C)C)nc2C)c(-n2cc(-c3ccccc3)nn2)s1	-9.6	x	x	78.9*	57.6
CCCN(c1ccccc1F)S(=O)(=O)c1cc(-c2cc(C)no2)ccc1OC	1.2	5.5	-0.6	89.4*	-3.8
Cc1ccccc1Nc1nc(N)nc(CSc2nnc(-c3ccccc3)n2C)n1	-5.5	10.1	0.0	-1.6	x
CCOc1ccc(NC(=O)CSc2ccc(-c3ccccn3)nn2)cc1	-5.2	4.8	-8.2	-2.0	x
CCOC(=O)C1(CCOc2ccccc2)CCN(Cc2ccc(O)cc2)CC1	3.0	-18.5	-6.8	56.5*	-5.3
O=C(O)C1=C[C@H](c2ccccc2)C[C@H](OCCCCO)O1	-5.0	5.4	2.5	57.7*	-13.3
COCCNC(=S)N(CCc1c(C)[nH]c2ccc(F)cc12)Cc1cccs1	8.7	12.9	-9.4	5.4	x
CC(C)(C)C(=O)NC(=O)Nc1ccccc1C(F)(F)F	-1.1	-13.2	3.0	109.4*	-8.7
c1ccc(CN2CCCC3(CCCN(Cc4nc(CC5CC5)no4)C3)C2)cc1 (stereo not given)	-1.7	-26.1	-4.0	2.1	x
CCCS(=O)(=O)NC(=O)C1(C)CCN(C(=O)COc2ccc(Cl)cc2Cl)C1 (stereo not given)	4.2	x	x	61.2*	-3.1
O=C(NC1CCCC1)C(c1cccs1)N(Cc1ccco1)C(=O)Cn1nnc(-c2cccs2)n1 (stereo not given)	2.9	-4.3	-6.8	-1.2	x
COc1ccc(C(C(=O)NCc2ccccc2)N(C(=O)c2snc(C(N)=O)c2N)c2ccccc2OC)cc1 (stereo not given)	-1.6	4.7	5.0	64.9*	-5.1
O=[N+]([O-])c1nccn1CC(O)CO (stereo not given)	7.3	x	x	0.3	x
COc1ccc(CCN2CCCC(CN(C)Cc3cc(Cl)c(O)c(OC)c3)C2)cc1 (stereo not given)	-3.2	10.2	-0.1	55.9*	-10.8
Cc1c(C(=O)OCC(=O)Nc2cccc(S(N)(=O)=O)c2)oc2c1ccc1ccccc12	4.5	6.1	7.3	88.0*	93.0*
CC(C)(C)C1CCC(=O)N(CCOc2ccccc2)CC1 (stereo not given)	3.3	1.6	2.5	67.1*	-13.4
